Data from ChEMBL document CHEMBL4396922, “Identification of new aryl hydrocarbon receptor (AhR) antagonists using a zebrafish model” (Bioorg Med Chem, 2019).
The source made the active and inactive calls. The calls are words filed in the database; no cut-off is given here.

Tests used:
[1] = target: T1, Aryl hydrocarbon receptor (Danio rerio, UniProt Q9YGV3); assay: Antagonist activity at aryl hydrocarbon receptor in 30 hrs post fertilized transgenic cyp1a:EGFP zebrafish embryo assessed as receptor transcriptional activity by measuring cyp1A-mediated EGFP expression at 5 uM measured after 48 hrs by fluorescence stereomicroscopic analysis
T1 sequence (Q9YGV3 whole entry): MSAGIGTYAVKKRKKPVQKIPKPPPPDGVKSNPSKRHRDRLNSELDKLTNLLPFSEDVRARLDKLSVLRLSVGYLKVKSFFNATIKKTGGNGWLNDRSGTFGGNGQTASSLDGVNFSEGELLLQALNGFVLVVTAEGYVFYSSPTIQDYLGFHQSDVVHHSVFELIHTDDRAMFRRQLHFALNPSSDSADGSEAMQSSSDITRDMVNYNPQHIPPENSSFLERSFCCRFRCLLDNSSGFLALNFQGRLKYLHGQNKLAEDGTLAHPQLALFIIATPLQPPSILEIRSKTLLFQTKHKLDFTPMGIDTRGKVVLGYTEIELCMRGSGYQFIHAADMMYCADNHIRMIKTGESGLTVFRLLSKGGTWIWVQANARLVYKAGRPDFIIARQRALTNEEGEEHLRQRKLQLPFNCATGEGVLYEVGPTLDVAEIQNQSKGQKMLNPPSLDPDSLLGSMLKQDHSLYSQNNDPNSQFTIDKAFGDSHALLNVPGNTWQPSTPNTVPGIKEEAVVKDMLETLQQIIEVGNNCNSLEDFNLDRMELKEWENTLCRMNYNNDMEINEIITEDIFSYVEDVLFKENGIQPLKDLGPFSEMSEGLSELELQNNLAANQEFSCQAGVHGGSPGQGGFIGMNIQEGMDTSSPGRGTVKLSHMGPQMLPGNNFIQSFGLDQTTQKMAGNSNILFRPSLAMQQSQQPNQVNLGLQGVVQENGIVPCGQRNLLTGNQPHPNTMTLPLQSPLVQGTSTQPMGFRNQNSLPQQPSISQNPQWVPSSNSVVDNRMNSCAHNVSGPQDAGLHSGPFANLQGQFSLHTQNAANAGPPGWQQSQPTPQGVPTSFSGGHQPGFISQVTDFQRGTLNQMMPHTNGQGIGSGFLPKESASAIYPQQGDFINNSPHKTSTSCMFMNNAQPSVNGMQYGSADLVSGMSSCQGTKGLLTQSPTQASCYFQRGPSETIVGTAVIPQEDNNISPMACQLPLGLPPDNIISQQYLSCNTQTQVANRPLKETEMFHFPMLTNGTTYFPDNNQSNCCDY
Outline: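 Screen format: 30 hpf Tg(cyp1a:nls-egfp) embryos, three per well in 200 µL E3 medium (pH 7.2) with 10 nM TCDD. Each compound was added singly at 5 µM in DMSO. Incubation 48 h, then EGFP scored by fluorescent stereomicroscopy.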

[2] = Toxicity in 30 hrs post fertilized transgenic cyp1a:EGFP zebrafish embryo; type: ADME, Danio rerio; settings: in vivo
[3] = organism: Homo sapiens; assay: Ex vivo expansion of human CD34-positive blood stem/progenitor cells assessed as increase in CD34+ cell population incubated for 5 weeks supplemented with fresh medium containing human recombinant thrombopoietin, stem cell factor, FLT-3 ligand and IL-3 by flow cytometry relative to control; type: functional
Outline: (§1)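 Human cord blood CD34⁺ progenitors, 5 x 10⁴ cells in DXF expansion medium with supplement and cytokine mix (TPO, SCF, flt-3 ligand, IL-3), treated with compound at seeding. Cultured 5 weeks at 37°C, 5% CO2, density kept at 5 x 10⁵–2 x 10⁶ cells/ml. Cells stained with anti-CD34-APC plus CD45RA- or Lin-FITC and counted by flow cytometry; vehicle 0.01% DMSO.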

[4] = organism: Homo sapiens; assay: Ex vivo expansion of human CD34-positive blood stem/progenitor cells assessed as CD34+ cell population incubated for 5 weeks supplemented with fresh medium containing human recombinant thrombopoietin, stem cell factor, FLT-3 ligand and IL-3 by flow cytometry; type: functional; outline: as §1
[5] = target: T1, Aryl hydrocarbon receptor; assay: Antagonist activity at zebrafish AhR2 expressed in COS7 cells transfected with ARNT-1c, Cyp1a-firefly luciferase and pRL-TK Renilla luciferase plasmids assessed as inhibition of AhR transcriptional activity administered at 5 hrs post-transfection treated with TCDD at 1 hr post-compound treatment and measured for 10 sec after a 3 sec delay at 18 hrs post-TCDD challenge by dual luciferase reporter …; type: cell-based

| Compound | Activity [1] | also measured |
| --- | --- | --- |
| COc1ccccc1-c1cc(-c2ccc(OC(C)C)cc2)[nH]n1 | Not Active | Activity [2]: Toxic |
| COc1cc(O)c(C(=O)CC(=O)c2ccc(OC(C)C)cc2)c(OC)c1 | Not Active |  |
| COc1ccccc1-c1cc(-c2ccc(OC(C)C)cc2)ncn1 | Active |  |
| COc1ccccc1-c1cc(-c2ccc(OC(F)(F)F)cc2)no1 | Not Active |  |
| COc1ccccc1-c1cc(-c2ccc(OC(F)(F)F)cc2)[nH]n1 | Not Active | Activity [2]: Toxic |
| COc1ccccc1C(=O)/C=C/c1ccc(OC(C)C)cc1 |  | fold change (FC) [3]: > 4 |
| Cc1ccccc1/N=N/c1ccc(NC(=O)c2ccnn2C)c(C)c1 |  | Activity [4]: inactive; IC50 [5]: 98.1 nM |
| COc1ccccc1-c1cc(-c2ccc(OC(C)C)cc2)no1 | Active |  |
| COc1ccccc1C(=O)/C=C/c1ccc(OC(F)(F)F)cc1 | Not Active | Activity [2]: Toxic |
| COc1ccccc1C(=O)CC(=O)c1ccc(OC(C)C)cc1 |  | Activity [4]: inactive |
| CCOc1ccccc1C(=O)CC(=O)c1ccc(OC(C)C)cc1 |  | Activity [4]: inactive |
| COc1ccccc1C(=O)CC(=O)c1ccc(OC(F)(F)F)cc1 |  | Activity [4]: inactive |

Now from value to compound, other results behind:

| Activity [1] | Compound | also measured |
| --- | --- | --- |
| Not Active | COc1ccccc1C(=O)C(C)(C)C(=O)c1ccc(OC(C)C)cc1 |  |
| Active | COc1ccccc1C(=O)CC(=O)c1cccc(OC(F)(F)F)c1 |  |
| Not Active | COc1ccc(C(=O)CC(=O)c2ccc(OC(F)(F)F)cc2)cc1 |  |
| Not Active | COc1ccc(C(=O)CC(=O)c2ccccc2OC)cc1 |  |
| Active | CCOc1ccc(C(=O)CC(=O)c2ccccc2OC)cc1 |  |
| Not Active | O=C(CC(=O)c1ccc(OC(F)(F)F)cc1)c1ccccc1 |  |
| Not Active | COc1ccccc1C(=O)CC(=O)c1ccccc1 |  |
| Not Active | COc1cccc(OC)c1C(=O)CC(=O)c1ccc(OC(C)C)cc1 |  |
| Not Active | COc1ccccc1C(=O)CC(=O)c1ccc(OCC(C)C)cc1 |  |
| Active | COc1cccc(C(=O)CC(=O)c2ccc(OC(F)(F)F)cc2)c1 |  |
| Not Active | CC(C)Oc1ccc(C(=O)CC(=O)c2ccccc2OC(F)(F)F)cc1 |  |
| Not Active | COc1ccccc1C(=O)CC(=O)c1ccc(OCc2ccccc2)cc1 |  |
